From ChEMBL document CHEMBL1133607, “Nonpeptide analogues of dynorphin A(1-8): design, synthesis, and pharmacological evaluation of kappa-selective agonists” (J Med Chem, 2000)
Residues, ends and D or L forms follow the SMILES beside them. *: point of attachment. X1 = CC1C2Cc3ccc(O)cc3[C@]1(C)CCN2CC1C[C@]1(C(=O)*)c1ccccc1

Legend:
[1] = target: Opioid receptors; mu & kappa (UniProt P41145+P35372); experiment: Ratio of affinity towards mu and kappa opioid receptors; assay type: protein assay
Cavia porcellus = species: Cavia porcellus; experiment: Ratio of affinity towards delta to kappa opioid receptor
Mu-type opioid receptor = Mu-type opioid receptor (Rattus norvegicus, UniProt P33535); experiment: Displacement of [3H]diprenorphine from opioid receptor mu 1 on crude membrane fractions obtained from whole rat brain (minus cerebellum); assay type: tissue-based
Chain of Mu-type opioid receptor (P33535 whole entry): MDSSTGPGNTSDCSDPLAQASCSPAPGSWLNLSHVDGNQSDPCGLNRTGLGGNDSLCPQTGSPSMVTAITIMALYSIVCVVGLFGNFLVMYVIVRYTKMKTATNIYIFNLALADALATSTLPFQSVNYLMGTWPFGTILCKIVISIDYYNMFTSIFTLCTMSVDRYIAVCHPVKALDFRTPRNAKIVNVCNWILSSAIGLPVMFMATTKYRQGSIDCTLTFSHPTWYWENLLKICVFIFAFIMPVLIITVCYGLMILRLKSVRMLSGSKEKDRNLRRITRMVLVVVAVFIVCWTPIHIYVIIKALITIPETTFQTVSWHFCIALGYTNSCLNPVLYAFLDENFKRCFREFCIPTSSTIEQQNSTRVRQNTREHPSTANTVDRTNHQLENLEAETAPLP
Method in brief: (§1)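 Rat whole-brain (minus cerebellum) crude membranes, 1 mg protein/tube, in 50 mM Tris-HCl pH 7.4 with aprotinin, leupeptin and bacitracin. […] U50,488 and DADLE (300 nM each) saturate κ and δ sites; 1 µM DAMGO defines nonspecific binding. Compounds tested at 10^-11 to 10^-5 M. Ki values are the mean of three experiments in duplicate.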

[2] = target: Kappa-type opioid receptor (Cavia porcellus, UniProt P41144); experiment: Displacement of [3H]-U-69,593 from Opioid receptor kappa 1 in guinea pig cerebellar.
Chain of Kappa-type opioid receptor (P41144 whole entry): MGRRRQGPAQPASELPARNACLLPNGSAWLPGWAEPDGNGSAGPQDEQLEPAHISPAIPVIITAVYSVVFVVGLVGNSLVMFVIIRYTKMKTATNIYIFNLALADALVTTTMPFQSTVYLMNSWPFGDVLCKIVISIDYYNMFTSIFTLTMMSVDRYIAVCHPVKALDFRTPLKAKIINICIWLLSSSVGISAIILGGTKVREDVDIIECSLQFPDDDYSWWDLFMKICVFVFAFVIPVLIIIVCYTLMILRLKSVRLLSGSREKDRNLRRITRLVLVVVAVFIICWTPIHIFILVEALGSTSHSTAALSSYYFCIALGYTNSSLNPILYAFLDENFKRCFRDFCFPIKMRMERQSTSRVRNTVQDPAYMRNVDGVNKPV

[3] = target: Delta-type opioid receptor (Rattus norvegicus, UniProt P33533); experiment: Displacement of [3H]diprenorphine opioid receptor delta 1 on crude membrane fractions obtained from the whole rat brain (minus cerebellum); assay type: tissue-based
Chain of Delta-type opioid receptor (P33533 whole entry): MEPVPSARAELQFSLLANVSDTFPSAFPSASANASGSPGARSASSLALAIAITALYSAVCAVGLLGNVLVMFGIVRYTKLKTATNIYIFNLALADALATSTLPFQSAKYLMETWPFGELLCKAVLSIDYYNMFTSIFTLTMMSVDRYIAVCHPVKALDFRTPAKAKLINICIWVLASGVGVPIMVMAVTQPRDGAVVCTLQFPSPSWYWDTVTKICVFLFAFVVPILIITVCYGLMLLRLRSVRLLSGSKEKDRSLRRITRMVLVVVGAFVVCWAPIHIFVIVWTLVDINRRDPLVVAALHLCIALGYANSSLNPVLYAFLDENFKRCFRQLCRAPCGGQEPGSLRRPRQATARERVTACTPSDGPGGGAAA
Method in brief: as §1, with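 “DAMGO” for “DADLE”, “µ” for “δ”, “DPDPE” for “DAMGO”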

Chain of Opioid receptors; mu & kappa (P35372 whole entry, looked up): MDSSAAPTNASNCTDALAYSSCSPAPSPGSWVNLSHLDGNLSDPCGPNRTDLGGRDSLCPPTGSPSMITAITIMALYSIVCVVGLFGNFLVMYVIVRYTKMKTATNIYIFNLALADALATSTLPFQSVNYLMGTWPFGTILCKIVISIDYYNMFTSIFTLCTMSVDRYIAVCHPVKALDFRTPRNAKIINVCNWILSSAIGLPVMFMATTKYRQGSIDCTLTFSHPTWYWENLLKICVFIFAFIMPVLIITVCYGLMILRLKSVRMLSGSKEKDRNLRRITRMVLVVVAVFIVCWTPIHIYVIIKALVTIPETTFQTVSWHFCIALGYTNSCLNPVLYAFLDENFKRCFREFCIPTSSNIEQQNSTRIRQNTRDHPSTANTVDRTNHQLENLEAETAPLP
Chain of Opioid receptors; mu & kappa (P41145 whole entry, looked up): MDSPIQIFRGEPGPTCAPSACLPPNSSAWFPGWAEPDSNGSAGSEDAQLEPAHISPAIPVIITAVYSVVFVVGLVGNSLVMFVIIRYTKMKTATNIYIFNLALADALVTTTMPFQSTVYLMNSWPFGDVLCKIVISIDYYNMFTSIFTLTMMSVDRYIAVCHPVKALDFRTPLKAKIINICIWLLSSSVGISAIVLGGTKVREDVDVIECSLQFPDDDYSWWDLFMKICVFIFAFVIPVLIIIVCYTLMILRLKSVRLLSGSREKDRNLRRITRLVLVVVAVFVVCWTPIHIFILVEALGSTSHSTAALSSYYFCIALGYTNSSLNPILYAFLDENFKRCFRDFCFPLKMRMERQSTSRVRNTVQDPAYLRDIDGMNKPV

CC(C)CC(NC(=O)CNC(=O)[C@]1(c2ccccc2)CC1CN1CC[C@@]2(C)c3cc(O)ccc3CC1C2C)C(=O)NCCCN=C(N)N (some centres not stated)
Selectivity ratio [1]: 128
Selectivity ratio (Cavia porcellus): 51.4

CCCC(=N)NCCCNC(=O)C(CC(C)C)NC(=O)[C@]1(c2ccccc2)CC1CN1CC[C@@]2(C)c3cc(O)ccc3CC1C2C (some centres not stated)
Selectivity ratio [1]: 15
Ki (Mu-type opioid receptor): 3.57 µM
Ki [2]: 238 nM

CCCC(=N)NCCCNC(=O)C(CC(C)C)NC(=O)CNC(=O)[C@]1(c2ccccc2)CC1CN1CC[C@@]2(C)c3cc(O)ccc3CC1C2C (some centres not stated)
Ki [3]: 9.54 µM
Selectivity ratio [1]: 133
Selectivity ratio (Cavia porcellus): 118
Ki (Mu-type opioid receptor): 10.7 µM
Ki [2]: 80.8 nM

CC(C)CC(NC(=O)[C@]1(c2ccccc2)CC1CN1CC[C@@]2(C)c3cc(O)ccc3CC1C2C)C(=O)NCCCCCNC(=N)N (some centres not stated)
Ki (Mu-type opioid receptor): 2.79 µM
Ki [2]: 216 nM

CCCCC(=N)NCCCCCCNC(=O)C(CC(C)C)NC(=O)[C@]1(c2ccccc2)CC1CN1CC[C@@]2(C)c3cc(O)ccc3CC1C2C (some centres not stated)
Ki [3]: 3.26 µM
Selectivity ratio [1]: 27.9
Selectivity ratio (Cavia porcellus): 40.2
Ki (Mu-type opioid receptor): 2.26 µM
Ki [2]: 81 nM

CC(C)CC(NC(=O)[C@]1(c2ccccc2)CC1CN1CC[C@@]2(C)c3cc(O)ccc3CC1C2C)C(=O)NCCCCN (some centres not stated)
Selectivity ratio [1]: 8.9
Ki (Mu-type opioid receptor): 3.4 µM
Ki [2]: 382 nM

CCC(=N)NCCCCCNC(=O)C(CC(C)C)NC(=O)CNC(=O)[C@]1(c2ccccc2)CC1CN1CC[C@@]2(C)c3cc(O)ccc3CC1C2C (some centres not stated)
Ki [3]: 5.58 µM
Selectivity ratio [1]: 70.5
Selectivity ratio (Cavia porcellus): 81.6
Ki (Mu-type opioid receptor): 4.82 µM
Ki [2]: 68.4 nM

CCCCC(=N)NCCCCNC(=O)C(CC(C)C)NC(=O)CNC(=O)[C@]1(c2ccccc2)CC1CN1CC[C@@]2(C)c3cc(O)ccc3CC1C2C (some centres not stated)
Ki [3]: 3.66 µM
Selectivity ratio [1]: 325
Selectivity ratio (Cavia porcellus): 359
Ki (Mu-type opioid receptor): 3.31 µM
Ki [2]: 10.2 nM

CC[C@H](C)[C@H](NC(=O)[C@H](CCCN=C(N)N)NC(=O)[C@H](CCCN=C(N)N)NC(=O)CNC(=O)[C@]1(c2ccccc2)CC1CN1CC[C@@]2(C)c3cc(O)ccc3CC1C2C)C(=O)OC (some centres not stated) (X1-GRRI-OMe)
Selectivity ratio [1]: 42.4

CC(C)CC(NC(=O)CNC(=O)[C@]1(c2ccccc2)CC1CN1CC[C@@]2(C)c3cc(O)ccc3CC1C2C)C(=O)NCCCNC(=N)N (some centres not stated)
Ki [3]: 3.72 µM
Ki (Mu-type opioid receptor): 9.24 µM
Ki [2]: 72.5 nM

CCCC(=N)NCCCCCNC(=O)C(CC(C)C)NC(=O)[C@]1(c2ccccc2)CC1CN1CC[C@@]2(C)c3cc(O)ccc3CC1C2C (some centres not stated)
Selectivity ratio [1]: 12.8
Ki (Mu-type opioid receptor): 2 µM
Ki [2]: 156 nM

CCC(=N)NCCCCCNC(=O)C(CC(C)C)NC(=O)[C@]1(c2ccccc2)CC1CN1CC[C@@]2(C)c3cc(O)ccc3CC1C2C (some centres not stated)
Selectivity ratio [1]: 14.8
Ki (Mu-type opioid receptor): 2.21 µM
Ki [2]: 149 nM

CCC(=N)NCCCNC(=O)C(CC(C)C)NC(=O)[C@]1(c2ccccc2)CC1CN1CC[C@@]2(C)c3cc(O)ccc3CC1C2C (some centres not stated)
Selectivity ratio [1]: 19.6
Ki (Mu-type opioid receptor): 4.98 µM
Ki [2]: 254 nM

CC[C@H](C)[C@H](NC(=O)[C@H](CCCN=C(N)N)NC(=O)[C@H](CCCN=C(N)N)NC(=O)[C@]1(c2ccccc2)C[C@@H]1CN1CC[C@@]2(C)c3cc(O)ccc3CC1C2C)C(=O)OC (some centres not stated)
Ki [3]: > 25 µM
Selectivity ratio [1]: 58.7
Ki (Mu-type opioid receptor): 4.6 µM
Ki [2]: 78.4 nM

CC(C)CC(NC(=O)[C@]1(c2ccccc2)CC1CN1CC[C@@]2(C)c3cc(O)ccc3CC1C2C)C(=O)NCCCCCN=C(N)N (some centres not stated)
Selectivity ratio [1]: 12.9

CC[C@H](C)[C@H](NC(=O)[C@H](CCCNC(=N)N)NC(=O)[C@H](CCCNC(=N)N)NC(=O)CNC(=O)[C@]1(c2ccccc2)CC1CN1CC[C@@]2(C)c3cc(O)ccc3CC1C2C)C(=O)OC (some centres not stated) (X1-GRRI-OMe)
Ki [3]: > 25 µM
Ki (Mu-type opioid receptor): 2.3 µM
Ki [2]: 54.3 nM

CCCC(=N)NCCCCNC(=O)C(CC(C)C)NC(=O)[C@]1(c2ccccc2)CC1CN1CC[C@@]2(C)c3cc(O)ccc3CC1C2C (some centres not stated)
Selectivity ratio [1]: 11.2
Ki (Mu-type opioid receptor): 2.28 µM
Ki [2]: 203 nM

CCC(=N)NCCCNC(=O)C(CC(C)C)NC(=O)CNC(=O)[C@]1(c2ccccc2)CC1CN1CC[C@@]2(C)c3cc(O)ccc3CC1C2C (some centres not stated)
Ki [3]: 10.4 µM
Selectivity ratio [1]: 42.5
Selectivity ratio (Cavia porcellus): 40.5
Ki (Mu-type opioid receptor): 10.9 µM
Ki [2]: 256 nM

CCC(=N)NCCCCCCNC(=O)C(CC(C)C)NC(=O)[C@]1(c2ccccc2)CC1CN1CC[C@@]2(C)c3cc(O)ccc3CC1C2C (some centres not stated)
Ki [3]: 3.55 µM
Selectivity ratio [1]: 25.3
Selectivity ratio (Cavia porcellus): 30.5
Ki (Mu-type opioid receptor): 2.94 µM
Ki [2]: 116 nM

CCCCC(=N)NCCCCCNC(=O)C(CC(C)C)NC(=O)[C@]1(c2ccccc2)CC1CN1CC[C@@]2(C)c3cc(O)ccc3CC1C2C (some centres not stated)
Ki [3]: 3.59 µM
Selectivity ratio [1]: 24.3
Selectivity ratio (Cavia porcellus): 36.6
Ki (Mu-type opioid receptor): 2.38 µM
Ki [2]: 98.1 nM

CC(C)CC(NC(=O)CNC(=O)[C@]1(c2ccccc2)CC1CN1CC[C@@]2(C)c3cc(O)ccc3CC1C2C)C(=O)NCCCCCCNC(=N)N (some centres not stated)
Ki [3]: 2.99 µM
Ki (Mu-type opioid receptor): 3.35 µM
Ki [2]: 35.5 nM
